ChEMBL document CHEMBL1140729, “Synthesis and evaluation of 2'-hydroxyethyl trans-apovincaminate derivatives as antioxidant and cognitive enhancer agents” (J Med Chem, 2008)
Activity calls are given as the source filed them. No cut-off for these calls is given here.

Experiments:
Mus musculus [1] = assay: Inhibition of diazepam-induced amnesia in NMRI mouse at 0.1 mg/kg, po by one-trial passive avoidance test; assay type: functional
Summary of the method: (§1)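 Male NMRI mice, 25–28 g, 10 per group. Anterograde amnesia induced by diazepam 3 mg/kg i.p. 30 min before the acquisition trial. Test compound given orally (0.1 or 10 mg/kg) 1 h before acquisition. Readout is latency to enter the dark chamber. Percent restoration P% = (T_treated+DIA − T_placebo+DIA)/(T_placebo − T_placebo+DIA) × 100.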

Mus musculus [2] = assay: Effect on memory improvement in NMRI mouse at 10 mg/kg by passive avoidance test; assay type: functional, organism-based; parameters: dose 10 mg/kg; summary of the method: as §1
Rattus norvegicus [3] = species: Rattus norvegicus; assay: Inhibition of […] lipid peroxidation in rat brain microsome; assay type: functional
Summary of the method: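 Rat brain microsomes (78000 g pellet) in KCl at 0.2 mg protein per ml. Medium: 50 mM Tris-HCl pH 6.8, 0.2 mM FeCl3, 1 mM KH2PO4, 0.5 mM ADP, preincubated 20 min at 37 °C ± compound. LPO started with 0.4 mM NADPH, run 20 min, stopped with TCA/HCl. TBA boiled 10 min, OD read at 535 nm. IC50 obtained by sigmoid fit of 7–9 concentrations, triplicates.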

Brain = assay: Inhibition of Fe2+-induced lipid peroxidation in rat brain homogenate; assay type: functional, tissue-based
Summary of the method: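 Whole rat brain homogenized in 9 vol ice-cold Krebs-Ringer/15 mM HEPES pH 7.4 with glucose, used fresh at 10 mg protein/ml. Preincubated with compound 20 min at 37 °C. LPO started with ferrous ammonium sulfate (200 µM Fe²⁺), run 20 min, stopped with TCA/HCl. TBA added to supernatant, boiled 20 min, OD read at 535 nm. IC50 obtained by sigmoid fit of 6–9 concentrations, triplicates.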

Mus musculus [4] = assay: Inhibition of diazepam-induced amnesia in NMRI mouse at 10 mg/kg, po by one-trial passive avoidance test; assay type: functional; summary of the method: as §1
Rattus norvegicus [5] = assay: Protective effect against diazepam-induced learning-deficit in Wistar rat at 5 mg/kg, po by water labyrinth test; assay type: functional
Summary of the method: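 Male Wistar rats, 200–220 g, 10 per group. Diazepam 5 mg/kg i.p. in 5% Tween 80, given 30 min before the first swim. Compound given orally at 5 mg/kg 1 h before the first daily trial. Four-day water-labyrinth task with three choice points in water at 24 °C: one pretraining day, then three trials per day. Directional turning errors counted, 12 if the platform was not found in 5 min. Percent restoration calculated; ANOVA with Duncan test.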

Structure (SMILES)	inhibition in vivo at 0.1 mg/kg (Mus musculus [1]) [%]	Activity (Mus musculus [2])	IC50 (Rattus norvegicus [3]) [µM]	IC50 (Brain) [µM]	inhibition in vivo at 10 mg/kg (Mus musculus [4]) [%]	Activity (Rattus norvegicus [5]) [%]
CC[C@]12C=C(C(=O)OCCO)n3c4c(c5ccccc53)CCN(CCC1)[C@H]42	50	Active	9.1	13.6	56	
CC[C@@]12C=C(C(=O)O)n3c4c(c5ccccc53)CCN(CCC1)[C@H]42						66.7
CCOC(=O)C1=C[C@]2(CC)CCCN3CCc4c(n1c1ccccc41)[C@@H]32 [VINPOCETINE]	0		137	209	100	56.6
CCOC(=O)C1=C[C@]2(CC)CCCN3CCc4c(n1c1ccccc41)[C@H]32			3.5	14.4		
CC[C@]12C=C(C(=O)OCCOC(C)=O)n3c4c(c5ccccc53)CCN(CCC1)[C@H]42	72	Active	3.8	15.2	44	
CCC(=O)OCCOC(=O)C1=C[C@]2(CC)CCCN3CCc4c(n1c1ccccc41)[C@H]32	16		5	21	4	
CC[C@]12C=C(C(=O)OCCOC(=O)c3ccccc3)n3c4c(c5ccccc53)CCN(CCC1)[C@H]42	23		3.4	14.8	16	
CC[C@@]12C=C(C(=O)OCCO)n3c4c(c5ccccc53)CCN(CCC1)[C@H]42			> 30			80.3
CC[C@@]12C=C(C(=O)[O-])n3c4c(c5ccccc53)CCN(CCC1)[C@@H]42.[Na+]			> 300	238		71.3
CC[C@]12C=C(C(=O)O)n3c4c(c5ccccc53)CCN(CCC1)[C@H]42			> 300	258		
CC[C@@]12C=C(C(=O)OCCOC(=O)c3ccc(Cl)cc3)n3c4c(c5ccccc53)CCN(CCC1)[C@@H]42	3		2.7	14.6	15	
COC1=C(OC)C(=O)C(CCCCCCCCCCO)=C(C)C1=O [IDEBENONE]			1.3	31.5		
Cc1cc(C(C)(C)C)c(O)c(C(C)(C)C)c1 [BUTYLATED HYDROXYTOLUENE]			3.2	6.2		
CCOC(=O)C1=C[C@@]2(CC)CCCN3CCc4c(n1c1ccccc41)[C@@H]32			3	13.4		
CC[C@@]12C=C(C(=O)OCCO)n3c4c(c5ccccc53)CCN(CCC1)[C@@H]42	74	Active	7	13.7	65	81.1
CCC(=O)OCCOC(=O)C1=C[C@@]2(CC)CCCN3CCc4c(n1c1ccccc41)[C@@H]32	64		4.4	15.8	24	
CC[C@@]12C=C(C(=O)OCCOC(=O)c3ccccc3)n3c4c(c5ccccc53)CCN(CCC1)[C@@H]42	0		3.8	18.2	0	
CC[C@@]12C=C(C(=O)OCCOC(C)=O)n3c4c(c5ccccc53)CCN(CCC1)[C@@H]42	79	Active	3.6	9.8	100	
O=c1c(O)c(-c2ccc(O)c(O)c2)oc2cc(O)cc(O)c12 [QUERCETIN]			8.5	10.7		
Cc1c(C)c2c(c(C)c1O)CCC(C)(CCCC(C)CCCC(C)CCCC(C)C)O2 (racemic) [alpha-TOCHOPHEROL]			273	35.7		
CC[C@]12C=C(C(=O)OCCOC(=O)c3ccc(Cl)cc3)n3c4c(c5ccccc53)CCN(CCC1)[C@H]42			2.7	15.7		
